Most compounds without a hit are left out; they make up all but 2.2% or so of the library.
Ba/F3 V617F tox = loss of viability in JAK2V617F-driven Ba/F3 cells; Ba/F3 EpoR-JAK2V617F viability, ATP luminescence; inhibition, % at 5.6 µM; 220,000 tested, 1.1% active; AID 1446;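 active means inhibition above the campaign mean plus 3 SD over all tested compounds, cut at about 24% in these data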;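 further: cytokine-independent growth of Ba/F3 cells driven by EpoR plus mutant JAK2; 0% = DMSO-treated cells and 100% = JAK inhibitor I control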
IEC-6 cytotox = kills IEC-6 intestinal cells in KLF5 counter-screen | IEC-6 cytotoxicity, luminescence viability | AID 1825 | inhibition, % at 5 µM | 290,000 tested, 0.78% active;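 further: 0% = plate median of test compound wells and 100% = cytotoxic reference compound wells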
MT stabilize HCS = microtubule stabilizers in HeLa cells; HeLa tubulin immunostaining HCS, 24 h; share of cells brighter than vehicle mean+2SD; % tubulin-high responders, % at 10 µM; 200,000 tested, 0.83% active; AID 2205;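 active means plate Z-score above 3 for both tubulin-high and condensed-nucleus cell shares, with cell loss under 80%, at 10 µM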;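 further: anti alpha tubulin signal scored within the nucleus-defined area of each cell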
APP transl inh = APP translation inhibition; SH-SY5Y APP 5'UTR-luciferase reporter, luminescence; inhibition, % at 2 µM; 190,000 tested, 0.82% active; AID 1285;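 active means inhibition above a set limit, derived from the sample mean plus 3 SD, cut at about 45% in these data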
b-catenin transl = modulators of beta-catenin nuclear translocation; HeLa beta-catenin nuclear translocation, immunofluorescence imaging; nuclear translocation activity, % at 5 µM; 190,000 tested, 0.3% active; AID 1665;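 active means nuclear translocation activity above 50% at 5 µM, with a well cell count of 50 or more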;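 further: per-cell ratio of nuclear to cytoplasmic median beta-catenin stain intensity; plate controls were DMSO negative control for no effect and GSK-3 inhibitor IX positive control for full effect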
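Read-out: Nuclear/cytoplasmic beta-catenin signal ratio, % activation | Assay system: Human HeLa cell line | Times: 24 h compound exposure at 37°C, 5% CO2 | Signal: Fluorescence imaging of beta-catenin antibody stain plus DAPI | Dosing: 5 µM primary, 0.02–20 µM confirmation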
BaF3 parental = reduces parental Ba/F3 cell viability, JAK2V617F counter-screen; 220,000 tested, 1.1% active; inhibition, % at 5.6 µM; AID 1486; CellTiter-Glo ATP luminescence;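 active means inhibition above a per-campaign cutoff, the mean inhibition of all tested compounds plus 3 SD, cut at about 27% in these data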;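 further: 0% = DMSO wells and 100% = JAK Inhibitor I control wells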
IEC-6 tox confirm = IEC-6 cytotoxicity, confirmation assay; 1,900 tested, 63% active; inhibition, % at 5 µM; shares compounds with IEC-6 cytotox; IEC-6 rat intestinal epithelial viability, luminescence;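 further: 0% = vehicle and 100% = reference cytotoxic drug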
Numbers without * were called inactive; . = no result shown. Unless noted, no stated cut-off is given here; in the data, active means inhibition above about 22%; inactive means the rest.

SMILES	Ba/F3 V617F tox	IEC-6 cytotox	MT stabilize HCS	APP transl inh	b-catenin transl	BaF3 parental	IEC-6 tox confirm
COc1ccc(C(c2c(O)ccc3ccccc23)N2CCOCC2)c(OC)c1 (centres undefined)	-1	35*	2	-74	-2	0	-1
Cc1ccc(CCNC(=O)CN2C(=O)COc3ccc(S(=O)(=O)N4CCOCC4)cc32)cc1	.	-4	.	.	.	.	.
CCOc1ccccc1NC(=O)c1nc(S(=O)(=O)Cc2cccc(C)c2)ncc1Cl	.	73*	.	.	.	.	30*
COc1ccc(NC(=O)C2CCN(S(=O)(=O)c3ccc4c(c3)NC(=O)CO4)CC2)cc1	.	-6	.	.	.	.	.
CN(CCOC(=O)c1ccco1)Cc1ccccc1	4	41*	2	9	.	6	5
O=C(CCn1c(=O)oc2ccccc21)N1CCN(c2ccccc2Cl)CC1	13	23*	44*	-3	0	16	40*
O=[N+]([O-])c1cccc2c(S(=O)(=O)N3CCOCC3)cccc12	.	3	.	.	.	.	.
COc1cc(C(=O)Nc2ccc3c(c2)nc(C)n3C)cc(OC)c1OC	.	30*	.	.	.	.	19
CCn1ccnc1CN1CCC(n2nccc2NC(=O)c2ccccc2OC)CC1	.	-2	.	.	.	.	.
Nc1nc(CCl)nc(Nc2ccccc2)n1	4	-2	6	-15	3	5	.
COc1ccc(S(=O)(=O)N(C)c2ccc(C(=O)NCc3ccccn3)cc2)cc1OC	.	8	.	.	.	.	.
Cc1[nH]c2ccccc2c1/C=N/NC(=O)c1cc(-c2ccncc2)nc2ccccc12	.	40*	.	.	.	.	54*
Cc1cc(-n2c(C)cc(C(=O)CSc3nnc4sc5ccccc5n34)c2C)no1	-2	-3	2	-7	-4	1	.
NNC(=O)c1[nH]c2ccccc2c1-c1ccccc1	.	95*	.	.	.	.	11
Cc1ccccc1C1=NC(C(F)(F)F)(C(F)(F)F)c2c(n(C)c(=O)n(C)c2=O)N1	3	5	3	-18	4	6	.
Cc1ccc(NC(=O)NC2CCCc3ccccc32)cc1 (centres undefined)	.	0	.	.	.	.	.
Cc1ccnc(Nc2nc(-c3ccc(O)c(O)c3)cs2)c1	.	36*	.	.	.	.	18
S=C(Nc1ccccc1)Nc1nccs1	2	42*	.	.	0	0	8
COC(=O)c1cc(CNC(=O)c2ccccc2OCc2c(C)noc2C)ccc1OC	.	-2	.	.	.	.	.
O=C(Nc1ccc(Cl)cn1)c1cccc2c(Br)cccc12	.	82*	.	.	.	.	14
COC(=O)c1cc(C(=O)N2CCN(c3cccc(C)c3C)CC2)cc([N+](=O)[O-])c1	49*	37*	15*	77*	91*	68*	33*
O=C(CCc1ccccc1)Nc1ccc(Cl)cn1	67*	68*	36*	75*	140*	51*	40*
COc1ccc(/C=C/C(=O)O)cc1S(=O)(=O)NCc1ccco1	-5	-2	.	.	0	-1	.
Cc1c(OC(C)C(=O)NCC(O)c2ccccc2)ccc2c3c(c(=O)oc12)CCC3 (centres undefined)	.	4	.	.	.	.	.
O=C(Nc1ccccc1SCC1CSc2nc3ccccc3c(=O)n21)c1ccccc1Cl (centres undefined)	-3	60*	2	-1	-1	4	26*
SMILES	Ba/F3 V617F tox	IEC-6 cytotox	MT stabilize HCS	APP transl inh	b-catenin transl	BaF3 parental	IEC-6 tox confirm
N#Cc1ccc(-c2cccs2)nc1SCc1cccnc1	73*	79*	.	.	135*	69*	64*
Cc1onc(-c2ccccc2Cl)c1C(=O)NC(=S)Nc1ccc(C(C)C)cc1	58*	22*	.	.	-1	63*	-10
Cn1c(=O)c(C(=O)NCc2ccc(Cl)cc2)c(O)c2ccccc21	.	-4	.	.	.	.	.
COc1ccc(OC)c(Nc2nc(C)nc3c2oc2ccccc23)c1	.	26*	.	.	.	.	23*
c1cnc2ccc3ncccc3c2c1	-2	-5	.	.	1	3	.
COC(=O)c1cn(CC(=O)Nc2ccccc2C)c2ccccc12	.	-5	.	.	.	.	.
Cc1ccccc1CC1SC(N=C(N)N)=NC1=O (centres undefined)	.	-2	.	.	.	.	.
Cc1ccccc1-c1cnn(-c2cccc([N+](=O)[O-])c2)c1N	2	-4	3	-8	3	8	.
CCOc1ccccc1NS(=O)(=O)c1ccc(-c2cnc(C3CC3)o2)cc1	.	90*	.	.	.	.	59*
CCC(C)c1ccc(NC(=O)Nc2cnccn2)cc1 (centres undefined)	.	79*	.	.	.	.	55*
Cc1cc(C)c(C)c(S(=O)(=O)N(C)C2CCN(C)CC2)c1C	.	4	.	.	.	.	.
O=C(Nc1ccc(-c2nc3ccc(NC(=O)c4cccs4)cc3[nH]2)cc1)c1cccs1	98*	53*	3	15	2	102*	43*
Oc1ccc(Br)cc1CNc1cccc2cccnc12	.	44*	.	.	.	.	0
O=C(c1ccco1)N1CCN(Cc2cccc3ccccc23)CC1	.	26*	.	.	.	.	16
COc1cc(C(=O)Nc2ccccc2NC(=O)c2cc(OC)c(OC)c(OC)c2)cc(OC)c1OC	.	5	.	.	.	.	.
C/C(=N\NC(=O)c1cc(C)nc2ccccc12)c1cccs1	0	29*	.	.	0	2	-2
Cc1cccc(Nc2c3c(nc4ccccc24)CCC3)c1	4	7	.	.	12	1	.
C/C(=N/NC(=O)CN(c1ccccc1)S(=O)(=O)c1ccccc1)c1ccccc1O	.	46*	.	.	.	.	38*
CCOCCCNC(=O)c1cc2c(=O)n(CC)c3ccccc3c2s1	.	22*	.	.	.	.	7
Cc1ccc(NC(=O)CCC(=O)Nc2nnc(C3CCCCC3)s2)cc1	.	2	.	.	.	.	.
N#Cc1nc(-c2cccc(Cl)c2)oc1N1CCC(C(N)=O)CC1	.	3	.	.	.	.	.
Cc1ccc2c(CN(C)Cc3cccc(F)c3)cc(=O)oc2c1C	.	41*	.	.	.	.	24*
CC1(C)CC(=O)C2=C(C1)NC(Nc1nc3ccccc3o1)=NC2c1ccccn1 (centres undefined)	3	23*	7	8	-1	9	9
Cc1cc(C(=O)NCc2cc(F)cc3c2OCOC3)nn1C	0	-2	.	.	0	-2	.
COc1ccccc1Oc1ccc(S(=O)(=O)N2CCOCC2)cc1S(=O)(=O)N1CCOCC1	-3	-4	2	3	-2	5	.
Cc1ccc(C)c(C(=O)CSc2nc3ccccc3c(=O)[nH]2)c1	0	44*	4	-14	2	8	48*
Cc1ccccc1CCN(C(=O)c1csnn1)C(C(=O)NC1CCCC1)c1ccco1 (centres undefined)	.	-7	.	.	.	.	.

From PubChem BioAssay
